A selection: hits, their analogues and other compounds. The true share with any hit is near 2.1%.
EBI2 block – EBI2 receptor antagonists, beta-arrestin recruitment, primary screen, cell-based, luminescence, 7a,25-OHC stimulation, uHTS | 7a,25-OHC stimulated | AID 651636, 2012 | inhibition, % at 5 µM | G-protein coupled receptor 183 (Homo sapiens), P32249 | 360,000 compounds, 0.81% hits; in the data active means inhibition above about 38%;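 further: enzyme fragment complementation signal reports receptor beta-arrestin coupling in cells; 0% = agonist plus DMSO wells and 100% = wells without agonist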
HTR2A ag – mouse Htr2a agonists via beta-arrestin recruitment, primary screen, cell-based, luminescence; activation, % at 7.6 µM; 5-hydroxytryptamine receptor 2A (Mus musculus), P35363; CHO-K1 mHTR2A beta-arrestin complementation; percent of 30 µM serotonin response; 360,000 compounds, 0.66% hits;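 active means activation above a run cutoff, the mean activation of all tested compounds plus 3 SD, cut at about 14% in these data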;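 further: 0% = plate median of compound wells and 100% = 30 µM serotonin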
APJ antag – antagonists of human apelin receptor APJ, primary screen, CHO-K1 cells, beta-arrestin complementation, luminescence. P35414. 330,000 compounds, 0.32% hits. AID 2521, 2010. inhibition, % at 20 µM;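 active means inhibition above about 40% at 20 µM, limit read from the data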;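 further: cells challenged with 10 nM apelin-13 agonist together with compound; plate controls were apelin-13 plus DMSO wells for no effect and DMSO wells lacking apelin-13 for full effect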
CCR6 antag – CCR6 receptor antagonists, primary screen, cell-based, CHO-K1, luminescence, beta-arrestin, uHTS; C-C chemokine receptor type 6 (Homo sapiens), P51684; CHO-K1 CCR6 PathHunter beta-arrestin, CCL20-stimulated; inhibition, % at 20 µM; 340,000 compounds, 0.49% hits; AID 493098, 2011;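 active means compounds whose inhibition of the agonist-driven luminescence signal at 20 µM reaches about 50%, limit read from the data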;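 further: cells stimulated with CCL20 at 14 nM final; plate controls were DMSO with CCL20 for no effect and DMSO without agonist for full effect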
Target sequence (P51684 whole entry, looked up): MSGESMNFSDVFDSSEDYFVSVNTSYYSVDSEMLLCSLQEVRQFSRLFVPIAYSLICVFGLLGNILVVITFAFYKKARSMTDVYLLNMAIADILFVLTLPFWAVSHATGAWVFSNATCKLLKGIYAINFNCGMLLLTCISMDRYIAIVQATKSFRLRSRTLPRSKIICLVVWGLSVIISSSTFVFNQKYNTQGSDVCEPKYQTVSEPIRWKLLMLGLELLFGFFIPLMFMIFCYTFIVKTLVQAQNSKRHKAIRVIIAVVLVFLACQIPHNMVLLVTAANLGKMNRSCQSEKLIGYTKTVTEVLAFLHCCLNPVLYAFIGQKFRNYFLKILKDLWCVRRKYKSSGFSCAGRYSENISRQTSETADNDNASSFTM
APJ ag – agonists of human apelin receptor APJ, primary screen, CHO-K1 cells, PathHunter beta-arrestin, luminescence; 330,000 compounds, 0.11% hits; activation, % at 20 µM; AID 2520, 2010; 0% DMSO wells, 100% apelin;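 active means activation more than six SD over the plate average, tested at 20 µM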;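 further: 0% = DMSO alone and 100% = apelin-13 at 10 nM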
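Assay system: engineered CHO-K1 APJ arrestin reporter cells; Amount: 1000 CHO-K1 reporter cells seeded per well; Dosing: one dose, 20 µM compound, 1% DMSO; Times: compound stimulation 90 min at 25 °C, detection 60 min; Measured by: luminescent beta-gal fragment complementation, chemiluminescent substrate; Read-out: APJ–arrestin association signal; Controls: DMSO vs Apelin-13 10 nM.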
CXCR6 inh – CXCR6 receptor inhibitors, primary screen, cell-based, beta-arrestin, luminescence, CHO-K1 PathHunter, 1536-well; 360,000 compounds, 0.36% hits; C-X-C chemokine receptor type 6 (Homo sapiens), O00574; AID 602244, 2012; inhibition, % at 20 µM; in the data active means inhibition above about 34%, passing the limit was not always enough;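 further: antagonist mode with CXCL16 agonist at 10 nM final; 0% = 10 nM CXCL16 with DMSO and 100% = unstimulated wells without agonist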
EBI2 antag conf – EBI2 antagonist hit retest, beta-arrestin, confirmation, cell-based, single concentration, luminescence, 7a,25-OHC stimulation; shares compounds with EBI2 block; 7a,25-OHC antagonism; inhibition, % at 5 µM; 2,400 compounds, 29% hits;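 active means inhibition of at least 50%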
EBI2 agonist – EBI2 agonist activity of antagonist hits, confirmation, counter-screen for EBI2 antagonist project, cell-based, single concentration, agonist mode, luminescence; 2,400 tested, under 10 active; EBI2-expressing cells, 60 min; 0% vehicle, 100% 7α,25-dihydroxycholesterol control; AID 652000, 2013; activation, % at 5 µM; shares compounds with EBI2 block;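 active means activation of at least 50%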
bGal cs – E. coli beta-galactosidase enzyme inhibition, confirmation, counter-screen for EBI2 antagonist project, biochemical, luminescence, single concentration | purified beta-galactosidase, luminescent Galacton Star, 15 min | inhibition, % at 5 µM | 2,400 compounds, 1% hits | shares compounds with EBI2 block | AID 652176, 2013;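 active means replicate-average signal at least 3 plate SD below neutral wells, shown as high inhibition, flagging enzyme-inhibiting false positives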;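 further: 0% = DMSO wells with enzyme and 100% = wells lacking enzyme; higher means stronger loss of beta-gal luminescence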
The depositor's hits bear a star; · = no result given.

SMILES	EBI2 block	HTR2A ag	APJ antag	CCR6 antag	APJ ag	CXCR6 inh	EBI2 antag conf	EBI2 agonist	bGal cs
CN1CCN(S(=O)(=O)c2cc([N+](=O)[O-])ccc2N/N=C/c2ccc(Cl)cc2)CC1	-9.4	-6.3	7.6	-2.9	4.3	3.0	·	·	·
COc1cc(C(=O)Nc2ccn(C)n2)ccc1OC(F)F	-0.1	7.8	-6.6	-5.6	-2.2	1.9	·	·	·
O=C1OC(COCC#Cc2ccccc2)CN1c1ccccc1 (stereo unspecified)	-8.3	-6.6	·	·	·	-5.0	·	·	·
Cc1ccc(C)c(S(=O)(=O)N2CCN(C(=O)c3ccccn3)CC2)c1	-2.2	1.2	4.3	1.4	-3.3	0.8	·	·	·
CCOC(=O)/C=C/C(=O)Nc1cc(S(=O)(=O)Nc2ccc(OC)cc2)ccc1N1CCOCC1	75.0*	-1.1	-51.5	10.4	8.1	-2.2	71.8*	0.8	11.3
COc1cccc(/C=C/C(=O)N2CCN(S(=O)(=O)c3ccccc3)CC2)c1	89.9*	0.0	·	·	·	2.4	62.5*	0.1	-15.7
CC(C)(C)OC(=O)N(Cc1ccccc1)Cc1ccc(OCc2cccc(NC(=O)C3CC3)c2)cc1	20.9	7.2	·	8.6	·	1.4	·	·	·
COc1ccc(OCC(=O)N2CCN(C(=O)c3ccccc3)CC2)cc1	76.8*	11.5	-10.5	-3.2	-4.6	-2.9	74.2*	-1.0	-19.2
CCOC(=O)c1c(C)[nH]c(C)c1C(=O)COC(=O)CSc1ccc(C)cc1	-7.4	-9.5	2.8	15.2	0.2	3.0	·	·	·
Cc1ccc(S(=O)(=O)N2CCN(C(=O)c3ccc4ccccc4n3)CC2)c(C)c1	54.6*	-9.3	-13.0	2.2	-1.6	2.9	45.4	1.2	6.5
Cc1cccc(NC(=O)c2cccc(NC(=O)c3ccco3)c2)c1C	-4.9	9.8	2.9	7.1	2.1	4.5	·	·	·
Cc1ccc(CN2C(=O)C[C@@H](NC(=O)OCC3c4ccccc4-c4ccccc43)C/C=C\C2c2ccc(C)cc2)cc1 (stereo partly specified)	13.7	-8.0	·	16.7	·	0.2	·	·	·
COc1ccc(OCC(=O)N2CCN(C(=O)c3cccc4ccccc34)CC2)cc1	69.5*	2.4	-1.8	3.9	-0.2	-5.5	37.8	-1.2	-12.9
CCCC(=O)N1CCN(Cc2ccc3c(c2)OCO3)CC1	4.2	8.0	-5.3	6.3	-2.5	-3.0	·	·	·
O=C1CC(c2ccc(F)cc2)CC2=C1C=Nc1ccccc1N2 (stereo unspecified)	80.6*	-2.1	28.7	1.9	-4.8	-7.4	43.3	1.0	6.8
COc1ccc(OCc2nc3c4c(ncn3n2)-c2ccccc2CC42CCCC2)cc1	55.4*	5.6	-21.3	17.7	-1.9	-2.1	18.6	2.6	5.7
COc1cccc(C(C(=O)NC2CCCCC2)N(C(=O)c2cccs2)c2ccc3c(c2)OCO3)c1 (stereo unspecified)	48.4*	6.5	11.1	18.7	-5.2	3.9	27.3	-2.3	-8.1
Cc1ccc2nc(-c3ccccc3Cl)cc(C(=O)Nc3cc(C)on3)c2c1	60.1*	-3.2	0.8	5.7	-2.3	-1.7	46.0	-1.2	-2.8
O=C(COC(=O)c1cc([N+](=O)[O-])ccc1N1CCOCC1)c1ccc(OC(F)F)cc1OC(F)F	43.5*	-3.8	17.6	16.5	-4.5	16.0	18.3	0.1	8.2
Cc1ccc(Oc2ccc(C(=O)NC3CCSC3=O)cn2)cc1 (stereo unspecified)	49.2*	2.4	2.0	-20.6	-0.2	1.0	28.6	-0.9	-12.3
